Compounds with a hit are over-represented: about 9.6% of the library has one in this group of screens.
BaF3 parental – reduces parental Ba/F3 cell viability, JAK2V617F counter-screen. actives 1.1% (n = 220,000). inhibition, % at 5.6 µM. AID 1486. CellTiter-Glo ATP luminescence;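 active = inhibition above a per-campaign cutoff, the mean inhibition of all tested compounds plus 3 SD, cut at about 27% in these data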;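 note: 0% = DMSO wells and 100% = JAK Inhibitor I control wells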
L major viab – Leishmania major promastigote growth inhibition; inhibition, % at 10 µM; actives 9% (n = 200,000); Leishmania major promastigotes, resazurin fluorescence viability; in the data active = inhibition above about 50%;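 note: promastigotes grown with compound for 44 hours at 28 °C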
b-catenin transl – alters nuclear translocation of beta-catenin in HeLa cells. immunofluorescence imaging. nuclear translocation activity, % at 5 µM. actives 0.3% (n = 190,000). AID 1665;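 active = nuclear translocation activity above 50% at 5 µM, with a well cell count of 50 or more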;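 note: per-cell ratio of nuclear to cytoplasmic median beta-catenin stain intensity; plate controls were DMSO negative control for no effect and GSK-3 inhibitor IX positive control for full effect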
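Assay system: human HeLa cells, native beta-catenin; doses: 5 µM primary, 0.02–20 µM confirmation; incubation: compound treatment 24 h, 37°C, 5% CO2; technique: fluorescence imaging of beta-catenin antibody stain plus DAPI; measure: % activation, nuclear-to-cytoplasmic median beta-catenin signal ratio per cell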
Ba/F3 V617F tox – reduce viability of Ba/F3 cells dependent on JAK2V617F; inhibition, % at 5.6 µM; Ba/F3 EpoR-JAK2V617F viability, ATP luminescence; actives 1.1% (n = 220,000);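 active = inhibition above the campaign mean plus 3 SD over all tested compounds, cut at about 24% in these data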;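 note: cytokine-independent growth of Ba/F3 cells driven by EpoR plus mutant JAK2; 0% = DMSO-treated cells and 100% = JAK inhibitor I control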
APP 5UTR inh – APP translation inhibition | SH-SY5Y APP 5'UTR-luciferase reporter, luminescence | AID 1285 | inhibition, % at 2 µM | actives 0.82% (n = 190,000);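 active = inhibition above a set limit, derived from the sample mean plus 3 SD, cut at about 45% in these data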
MT stabilizer – microtubule stabilizers in HeLa cells; % tubulin-high responders, % at 10 µM; AID 2205; actives 0.83% (n = 200,000); HeLa tubulin immunostaining HCS, 24 h; share of cells brighter than vehicle mean+2SD;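 active = plate Z-score above 3 for both tubulin-high and condensed-nucleus cell shares, with cell loss under 80%, at 10 µM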;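 note: anti alpha tubulin signal scored within the nucleus-defined area of each cell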
The depositor's hits bear a star; nt = no result given.

SMILES | BaF3 parental | L major viab | b-catenin transl | Ba/F3 V617F tox | APP 5UTR inh | MT stabilizer
O=C1CC(c2cccs2)c2ccc3ccccc3c2N1 (configuration not stated) | 2 | 6 | 1 | -2 | -24 | 2
CCOC(=O)c1c(/N=C/N(C)C)sc(/C=N/Nc2ccccc2)c1-c1ccccc1 | 3 | 95* | nt | -7 | 6 | 4
COc1cc(C)c(Cl)c(C)c1S(=O)(=O)NCc1cccnc1 | 4 | -1 | nt | -1 | 46* | 3
O=C(/C=C/c1ccco1)c1ccc(NC(=O)C23CC4CC(CC(C4)C2)C3)cc1 | 4 | 59* | 4 | -4 | 3 | 3
CCCCNC(=S)NNC(=O)c1nn(C)cc1Cl | 2 | -6 | -1 | 2 | 7 | 2
O=C(Nc1ccccc1N1CCN(c2ccccc2)CC1)C12CC3CC(CC(C3)C1)C2 | 1 | 98* | -1 | -4 | 2 | 3
O=C(COc1ccc(-n2cnnn2)cc1)NC1CCCCC1 | 1 | -4 | 1 | 0 | 74* | 2
CCOC(=O)c1c(COc2ccccc2)oc2ccc(O)cc12 | 1 | -3 | 0 | 1 | 0 | 1
CCn1c(NCc2ccccc2NS(=O)(=O)c2ccc(C)cc2)nc2ccccc21 | 9 | 72* | -1 | -1 | -8 | 6
O=S(=O)(C/C(=C/CO)S(=O)(=O)c1ccccc1)c1ccccc1 | 100* | 55* | -1 | 101* | 80* | 1
OC(CCCN1CCCCC1)(c1ccccc1)c1ccccc1 | 5 | 9 | -3 | -2 | 1 | 3
CCOC(=O)C(C)Sc1nc(-c2ccco2)cc(C(F)(F)F)c1C#N (configuration not stated) | 5 | 15 | -4 | 2 | 8 | 5
Cn1cnnc1SCC(=O)Nc1ccc(Cl)c(S(=O)(=O)N2CCOCC2)c1 | -3 | -1 | -2 | -2 | 20 | 4
CCOC(=O)c1nc(C)nc(Sc2n[nH]c(-c3cc(C(F)(F)F)cc(C(F)(F)F)c3)n2)c1C | 1 | nt | 0 | -3 | nt | nt
COC(=O)C(C)(C)ONC(=O)Nc1ccccc1Br | 4 | 69* | 0 | 1 | -8 | 3
CC12CCC(C(=O)N3CCN(c4ccccc4)CC3)(CC1=O)C2(C)C (configuration not stated) | 1 | -7 | -5 | -3 | -3 | 2
CC(C)=CCCC(C)CN1CCC(N2CCC(C(=O)NC(C)C)CC2)CC1 (configuration not stated) | 12 | 83* | 0 | 9 | -7 | 4
N=c1c2c(ncn1Cc1ccco1)Oc1cc(O)ccc1C2c1ccccc1 (configuration not stated) | -2 | nt | 1 | 0 | nt | nt
COC(=O)N/N=C/c1cccs1 | 7 | -5 | 2 | -1 | -8 | 4
CC(NC(=O)COc1ccc(-c2nnco2)cc1)c1ccc(Cl)cc1Cl (configuration not stated) | 6 | -5 | -3 | 2 | -7 | 7
O=[N+]([O-])c1cccc(N/N=C/c2cc([N+](=O)[O-])ccc2O)c1 | 3 | -2 | 3 | 1 | -8 | 4
COc1cccc(Cn2c(NCC(C)C)nc3c2c(=O)n(C)c(=O)n3C)c1 | 5 | 7 | 0 | 2 | -9 | 2
CSc1ccc(OC2CCCCC2NS(=O)(=O)c2ccc(Cl)cc2)cc1 (configuration not stated) | 3 | 96* | nt | 0 | -12 | 3
O=C(NC1CC1)C1CCN(C2CCN(C(=O)/C=C/c3ccc(F)cc3)CC2)CC1 | 2 | 66* | -1 | -1 | -9 | 3
O=[N+]([O-])c1ncn(Cc2c(Cl)cccc2Cl)n1 | 3 | 12 | 0 | 0 | 0 | 2
COC(=O)c1sccc1NC(=S)N1CCN(C)CC1 | 7 | 5 | 0 | -1 | -6 | 4
Cc1[nH]n(-c2ccccc2)c(=O)c1/C=N/Nc1nncc(-c2ccccc2)n1 | 36* | 100* | -2 | 53* | 82* | 2
CCOC(=O)c1cnc2ccc(OCC)cc2c1N1CCN(c2ccccc2OC)CC1 | 6 | 32 | nt | 0 | 11 | 1
CCOC(=O)/C(C#N)=C/c1ccc(OCC(=O)Nc2ccc(C)c(C)c2)c(OC)c1 | 5 | 52* | 2 | 0 | -20 | 5

Screening results: PubChem BioAssay, several laboratories
